# Test results reported in ChEMBL document CHEMBL1138791, “Acyl sulfonamide anti-proliferatives: benzene substituent structure-activity relationships for a novel class of antitumor agents” (J Med Chem, 2004).
# Assays:
# [1] = Diameter of zone of inhibition for cell colony formation of normal fibroblast at the dose of 210 ug; Range is 0-6.5; type: functional, Homo sapiens
# Method in brief: (§1)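 Soft agar disk diffusion: leukemia (L1210), solid tumor (HCT116, or colon H15) and normal fibroblast cells seeded in soft agar in separate 60 mm dishes. Compound applied to a filter paper disk (dose in μg/disk) set on the agar. Colony-formation inhibition zones read after 6–7 days at 37 °C. 200 zone units = 6.5 mm; 950 = total inhibition; a range marks partial colony shrinkage. n > 2 unless noted.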
# [2] = test system: HCT-116; test: Diameter of zone of inhibition for cell colony formation of solid tumor HCT116 at the dose of 210 ug; type: functional, Homo sapiens
# Method in brief: (§2)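 HCT116, L1210 leukaemia and normal fibroblast cells were seeded in soft agar in separate 60 mm dishes. The compound was applied to a filter-paper disk laid on the agar. Colony-formation inhibition zones were read after 6–7 days at 37 °C and expressed in zone units (200 units = 6.5 mm; 950 = total inhibition; 0 = none). n > 2 unless otherwise indicated.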
# [3] = test system: L1210; test: Diameter of zone of inhibition for cell colony formation of leukemia L1210 at the dose of 210 ug; type: functional, Mus musculus; method in brief: as §1
# [4] = Diameter of zone of inhibition for cell colony formation of normal fibroblast at the dose of 190 ug; Range is 0-12.35; type: functional, Homo sapiens; method in brief: as §1
# [5] = test system: HCT-116; test: Diameter of zone of inhibition for cell colony formation of solid tumor HCT116 at the dose of 190 ug; type: functional, Homo sapiens; method in brief: as §1
# [6] = test system: HCT-116; test: Growth inhibitory activity against human colon HCT116 cell line; type: functional
# Method in brief: (§3)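 Cell-line screen run at NCI by published procedures. […] The mean graph midpoint is taken across all human cancer cell lines successfully tested.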
# [7] = Diameter of zone of inhibition for cell colony formation of normal fibroblast at the dose of 190 ug; Range is 0-13.65; type: functional, Homo sapiens; method in brief: as §1
# [8] = test system: NCI-H522; test: Growth inhibitory activity against human lung NCI-H522 cell line; type: functional; method in brief: as §3
# [9] = test system: HT-29; test: Growth inhibitory activity against human colon HT-29 cell line; type: functional; method in brief: as §3
# [10] = test system: SW-620; test: Growth inhibitory activity against human colon SW620 cell line; type: functional; method in brief: as §3
# [11] = test system: HL-60; test: Growth inhibitory activity against human leukemia HL-60 (TB) cell line; type: functional; set-up: unit not given here
# [12] = test system: MCF7; test: Growth inhibitory activity against human breast MCF-7 cell line; type: functional; method in brief: as §3
# [13] = test system: Panel (Carcinoma cell lines); test: Mean graph mid point value for cytotoxic activity against human cancer cell lines was determined; type: functional; method in brief: as §3
# [14] = test system: L1210; test: Diameter of zone of inhibition for cell colony formation of leukemia L1210 at the dose of 190 ug; Range is 0-5.525; type: functional, Mus musculus; method in brief: as §1
# [15] = test system: RXF 393; test: Growth inhibitory activity against human renal RXF-393 cell line; type: functional; method in brief: as §3
# [16] = Diameter of zone of inhibition for cell colony formation of normal fibroblast at the dose of 210 ug; Range is 0-13.975; type: functional, Homo sapiens; method in brief: as §1
# [17] = test system: L1210; test: Diameter of zone of inhibition for cell colony formation of leukemia L1210 at the dose of 210 ug; Range is 3.75-5.525; type: functional, Mus musculus; method in brief: as §1
# [18] = test system: L1210; test: Diameter of zone of inhibition for cell colony formation of leukemia L1210 at the dose of 210 ug; Range is 0-8.125; type: functional, Mus musculus; method in brief: as §1
# [19] = Diameter of zone of inhibition for cell colony formation of normal fibroblast at the dose of 210 ug; type: functional, Homo sapiens; method in brief: as §1
# [20] = test system: L1210; test: Diameter of zone of inhibition for cell colony formation of leukemia L1210 at the dose of 190 ug; type: functional, Mus musculus; method in brief: as §1
# [21] = Diameter of zone of inhibition for cell colony formation of normal fibroblast at the dose of 190 ug; Range is 0-10.25; type: functional, Homo sapiens; method in brief: as §1
# [22] = test system: HCT-116; test: Diameter of zone of inhibition for cell colony formation of solid tumor HCT116 at the dose of 190 ug; Range is 22.75-24.375; type: functional, Homo sapiens; method in brief: as §2
# [23] = Diameter of zone of inhibition for cell colony formation of normal fibroblast at the dose of 190 ug; type: functional, Homo sapiens; method in brief: as §1
# [24] = Diameter of zone of inhibition for cell colony formation of normal fibroblast at the dose of 190 ug; Range is 0-12.025; type: functional, Homo sapiens; method in brief: as §1
# [25] = test system: HCT-116; test: Diameter of zone of inhibition for cell colony formation of solid tumor HCT116 at the dose of 200 ug; type: functional, Homo sapiens; method in brief: as §2
# [26] = test system: L1210; test: Diameter of zone of inhibition for cell colony formation of leukemia L1210 at the dose of 200 ug; type: functional, Mus musculus; method in brief: as §1
# [27] = Diameter of zone of inhibition for cell colony formation of normal fibroblast at the dose of 200 ug; type: functional, Homo sapiens; method in brief: as §1
# [28] = test system: L1210; test: Diameter of zone of inhibition for cell colony formation of leukemia L1210 at the dose of 210 ug; Range is 6.5-8.125; type: functional, Mus musculus; method in brief: as §1
# [29] = Diameter of zone of inhibition for cell colony formation of normal fibroblast at the dose of 210 ug; Range is 0-9.425; type: functional, Homo sapiens; method in brief: as §1
# [30] = Diameter of zone of inhibition for cell colony formation of normal fibroblast at the dose of 190 ug; Range is 0-2.275; type: functional, Homo sapiens; method in brief: as §1
# [31] = test system: L1210; test: Diameter of zone of inhibition for cell colony formation of leukemia L1210 at the dose of 190 ug; Range is 0-6.825; type: functional, Mus musculus; method in brief: as §1
# [32] = Diameter of zone of inhibition for cell colony formation of normal fibroblast at the dose of 190 ug; Range is 0-8.775; type: functional, Homo sapiens; method in brief: as §1
# [33] = test system: Mus musculus; test: Tumor growth delay of human HCT116 colorectal carcinoma in mice after intravenous administration at dose of 100 mg/kg; type: functional
compound,measurement,setting,value
COc1ccc(S(=O)(=O)NC(=O)c2ccc(Cl)cc2Cl)cc1OC,Inhibition,[1],6.5 mm
same,Inhibition,[2],16.25 mm
same,Inhibition,[3],0 mm
Cc1ccc(S(=O)(=O)NC(=O)c2ccc(Cl)cc2Cl)cc1Cl,Inhibition,[4],12.35 mm
same,Inhibition,[5],18.52 mm
COc1ccc(S(=O)(=O)NC(=O)c2ccc(Cl)cc2Cl)cc1,GI50,[6],3.5 µM
same,Inhibition,[7],13.65 mm
same,GI50,[8],39.6 µM
same,GI50,[9],41.5 µM
same,GI50,[10],9.5 µM
same,GI50,[11],38.9
same,GI50,[12],23.9 µM
same,MGM,[13],28.8
same,Inhibition,[14],5.52 mm
same,GI50,[15],6.4 µM
same,Inhibition,[5],21.12 mm
O=C(NS(=O)(=O)c1ccc(Br)cc1)c1ccc(Cl)cc1Cl,Inhibition,[2],20.15 mm
same,Inhibition,[16],13.97 mm
same,Inhibition,[17],5.52 mm
Nc1cc(Cl)ccc1C(=O)NS(=O)(=O)c1ccc(Cl)cc1,Inhibition,[18],8.12 mm
same,Inhibition,[2],19.82 mm
same,Inhibition,[19],8.77 mm
Cc1cc(Br)ccc1C(=O)NS(=O)(=O)c1ccc(Cl)cc1,Inhibition,[20],0 mm
same,Inhibition,[21],10.25 mm
same,Inhibition,[22],24.37 mm
CN(C)c1ccc(C(=O)NS(=O)(=O)c2ccc(Cl)cc2)cc1,Inhibition,[23],0 mm
same,Inhibition,[20],5.85 mm
same,Inhibition,[5],11.7 mm
Cc1cc(Cl)ccc1C(=O)NS(=O)(=O)c1ccc(Cl)cc1,GI50,[6],9.7 µM
same,GI50,[8],100 µM
same,GI50,[9],100 µM
same,GI50,[10],37.9 µM
same,GI50,[11],49.5
same,GI50,[12],17.7 µM
same,MGM,[13],41.7
same,GI50,[15],8.6 µM
O=C(NS(=O)(=O)c1cccc(-c2ccccc2)c1)c1ccc(Cl)cc1Cl,Inhibition,[24],12.02 mm
same,Inhibition,[20],0 mm
same,Inhibition,[5],19.5 mm
O=C(NS(=O)(=O)c1cc([N+](=O)[O-])ccc1Cl)c1ccc(Cl)cc1Cl,Inhibition,[25],0 mm
same,Inhibition,[26],0 mm
same,Inhibition,[27],0 mm
O=C(NS(=O)(=O)c1ccc(-c2ccccc2)cc1)c1ccc(Cl)cc1Cl,Inhibition,[28],8.12 mm
same,Inhibition,[2],16.25 mm
same,Inhibition,[29],9.42 mm
O=C(NS(=O)(=O)c1ccc(Cl)cc1)c1ccc(Cl)cc1,Inhibition,[20],5.85 mm
same,Inhibition,[5],10.72 mm
same,Inhibition,[30],2.27 mm
O=C(NS(=O)(=O)c1ccc(Br)c(Br)c1)c1ccc(Cl)cc1Cl,Inhibition,[31],6.82 mm
same,Inhibition,[32],8.77 mm
same,Inhibition,[5],13.84 mm
O=C(NS(=O)(=O)c1ccc(Cl)cc1)c1ccc([N+](=O)[O-])cc1,Inhibition,[23],0 mm
same,Inhibition,[20],6.5 mm
same,Inhibition,[5],8.77 mm
CCc1c2c(nc3ccc(OC(=O)N4CCC(N5CCCCC5)CC4)cc13)-c1cc3c(c(=O)n1C2)COC(=O)[C@]3(O)CC.Cl,Growth delay,[33],15 days
